Measurements as given in publication PMC3119342 (Chemistry & biology, 2011).
Entries after “also recorded” stand apart in the source; their conditions may differ.

Tests used:
mouse brain KIAA1363 = target: T1, mouse brain KIAA1363 (Mus musculus, UniProt Q8BLF1); assay: Gel-based competitive ABPP; assay type: biochemical; conditions: read-out: IC50 for KIAA1363, mouse brain proteome
T1 sequence (Q8BLF1 1-408): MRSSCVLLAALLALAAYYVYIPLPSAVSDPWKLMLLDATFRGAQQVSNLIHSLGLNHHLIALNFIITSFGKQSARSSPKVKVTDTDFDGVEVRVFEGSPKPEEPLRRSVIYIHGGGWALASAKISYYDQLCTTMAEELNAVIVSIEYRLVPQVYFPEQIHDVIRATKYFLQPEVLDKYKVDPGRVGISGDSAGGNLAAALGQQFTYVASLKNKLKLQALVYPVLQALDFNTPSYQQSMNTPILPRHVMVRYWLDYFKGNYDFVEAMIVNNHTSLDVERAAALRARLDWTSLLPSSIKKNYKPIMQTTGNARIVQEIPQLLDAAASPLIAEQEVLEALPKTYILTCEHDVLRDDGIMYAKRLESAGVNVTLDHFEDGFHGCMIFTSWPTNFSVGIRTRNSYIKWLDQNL

HSL = target: T2, HSL (Mus musculus, UniProt P54310); assay: Competitive ABPP in rosiglitazone-differentiated 3T3-10T1/2 adipocyte proteome; assay type: biochemical
T2 sequence (P54310 1-759): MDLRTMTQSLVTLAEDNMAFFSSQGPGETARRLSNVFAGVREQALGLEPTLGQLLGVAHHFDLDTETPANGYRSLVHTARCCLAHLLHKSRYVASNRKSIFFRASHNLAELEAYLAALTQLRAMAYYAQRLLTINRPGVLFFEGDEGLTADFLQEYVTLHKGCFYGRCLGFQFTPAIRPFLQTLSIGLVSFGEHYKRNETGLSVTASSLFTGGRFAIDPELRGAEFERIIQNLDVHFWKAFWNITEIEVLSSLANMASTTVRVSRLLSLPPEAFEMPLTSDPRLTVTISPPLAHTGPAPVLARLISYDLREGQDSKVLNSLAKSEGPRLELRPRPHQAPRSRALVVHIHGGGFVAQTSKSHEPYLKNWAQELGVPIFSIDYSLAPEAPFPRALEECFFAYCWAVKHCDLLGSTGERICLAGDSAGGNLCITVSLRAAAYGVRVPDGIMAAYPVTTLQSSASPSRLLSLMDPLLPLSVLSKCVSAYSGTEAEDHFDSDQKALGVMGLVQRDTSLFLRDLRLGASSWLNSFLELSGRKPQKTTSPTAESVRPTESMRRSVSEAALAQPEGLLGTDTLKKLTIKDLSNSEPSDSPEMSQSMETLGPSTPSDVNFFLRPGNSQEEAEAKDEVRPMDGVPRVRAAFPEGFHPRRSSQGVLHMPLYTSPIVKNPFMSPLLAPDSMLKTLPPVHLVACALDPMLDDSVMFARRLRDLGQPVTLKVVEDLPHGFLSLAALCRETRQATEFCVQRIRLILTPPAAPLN

FAAH = target: T3, FAAH (Mus musculus, UniProt O08914); assay: Competitive ABPP of FAAH in mouse brain proteome; assay type: biochemical; conditions: gel-based competitive ABPP of a mouse brain proteome
T3 sequence (O08914 1-579): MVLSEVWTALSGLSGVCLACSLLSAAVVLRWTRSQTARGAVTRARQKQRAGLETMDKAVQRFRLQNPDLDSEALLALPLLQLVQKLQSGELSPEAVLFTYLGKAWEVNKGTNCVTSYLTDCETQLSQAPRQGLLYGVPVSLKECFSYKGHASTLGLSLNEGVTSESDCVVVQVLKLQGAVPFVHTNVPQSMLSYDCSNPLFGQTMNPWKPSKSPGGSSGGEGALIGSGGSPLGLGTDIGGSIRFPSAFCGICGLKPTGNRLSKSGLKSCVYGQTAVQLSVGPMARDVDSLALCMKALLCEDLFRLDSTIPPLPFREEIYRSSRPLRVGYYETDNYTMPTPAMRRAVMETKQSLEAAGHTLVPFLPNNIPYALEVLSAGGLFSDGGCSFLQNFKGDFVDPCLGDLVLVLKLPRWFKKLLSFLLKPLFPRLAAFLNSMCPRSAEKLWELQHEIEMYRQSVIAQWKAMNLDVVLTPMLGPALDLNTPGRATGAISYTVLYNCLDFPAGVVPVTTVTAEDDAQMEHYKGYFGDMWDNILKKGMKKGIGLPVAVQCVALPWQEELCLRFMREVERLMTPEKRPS

AChE = AChE (Mus musculus, UniProt P21836); conditions: mouse brain proteome; for IC50: read-out: IC50 for AChE, substrate acetylthiocholine
AChE, sequence (P21836 32-614): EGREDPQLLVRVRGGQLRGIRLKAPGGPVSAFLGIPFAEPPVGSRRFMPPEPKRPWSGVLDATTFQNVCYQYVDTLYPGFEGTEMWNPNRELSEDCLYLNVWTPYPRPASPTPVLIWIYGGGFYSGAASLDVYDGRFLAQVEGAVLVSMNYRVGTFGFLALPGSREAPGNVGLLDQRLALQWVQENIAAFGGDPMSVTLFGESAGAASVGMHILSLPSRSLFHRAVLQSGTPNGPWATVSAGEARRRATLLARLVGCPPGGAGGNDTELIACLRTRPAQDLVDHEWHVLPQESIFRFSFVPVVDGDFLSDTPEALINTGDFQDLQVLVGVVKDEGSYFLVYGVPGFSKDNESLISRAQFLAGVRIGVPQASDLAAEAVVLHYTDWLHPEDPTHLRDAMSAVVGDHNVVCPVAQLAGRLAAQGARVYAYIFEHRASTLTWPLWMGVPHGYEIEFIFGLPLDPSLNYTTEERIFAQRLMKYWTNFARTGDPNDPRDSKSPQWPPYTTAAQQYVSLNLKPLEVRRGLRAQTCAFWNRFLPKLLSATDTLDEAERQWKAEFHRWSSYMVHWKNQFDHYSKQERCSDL

MAGE lipids = assay: Lipid measurements; assay type: cell-based, human; conditions: for MAGE lipids: prostate cancer cells (Figure S4); for MAGE lipid levels: 1 μM, 48 hr
PC3 cells [1] = assay: Invasion assay; assay type: cell-based, human; conditions: prostate cancer (PC3) cells; JW480 1 μM, 48 h in situ
PC3 cells [2] = assay: Serum-free cell survival assay; assay type: cell-based, human; conditions: prostate cancer (PC3) cells; JW480 1 μM, 48 h in situ
PC3 cells [3] = assay: Cell migration assay; assay type: cell-based, human; conditions: prostate cancer (PC3) cells; JW480 1 μM, 48 h in situ
KIAA1363 [4] = target: T4, KIAA1363 (Homo sapiens, UniProt Q6PIU2); assay: Gel-based competitive ABPP in PC3 cell proteomes; assay type: biochemical; conditions: read-out: IC50 for human KIAA1363, in vitro treatment
T4 sequence (Q6PIU2 1-408): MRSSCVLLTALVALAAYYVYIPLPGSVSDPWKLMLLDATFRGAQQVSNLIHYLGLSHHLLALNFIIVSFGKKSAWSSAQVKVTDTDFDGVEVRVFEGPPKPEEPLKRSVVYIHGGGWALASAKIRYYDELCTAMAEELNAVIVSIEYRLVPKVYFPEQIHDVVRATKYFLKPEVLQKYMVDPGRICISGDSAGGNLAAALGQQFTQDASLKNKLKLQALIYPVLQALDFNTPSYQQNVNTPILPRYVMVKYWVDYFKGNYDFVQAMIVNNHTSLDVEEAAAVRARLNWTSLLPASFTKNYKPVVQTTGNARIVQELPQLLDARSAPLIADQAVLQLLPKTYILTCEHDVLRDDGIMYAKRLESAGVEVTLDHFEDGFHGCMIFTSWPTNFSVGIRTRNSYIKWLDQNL

KIAA1363 [5] = target: T4, KIAA1363; assay: Gel-based competitive ABPP in living PC3 cells; assay type: cell-based; conditions: for IC50: read-out: IC50 for KIAA1363
[6] = test system: other mouse brain serine hydrolases; assay: Gel-based competitive ABPP, other serine hydrolases of mouse brain proteome; assay type: biochemical
[7] = test system: serine hydrolase activities detected in PC3 cells; assay: Competitive ABPP-MudPIT of PC3 cells treated in situ; assay type: cell-based, human; conditions: 1 μM in situ, ~30 serine hydrolase activities
brain KIAA1363 = target: T5, brain KIAA1363 (Mus musculus, UniProt Q8BLF1); assay: Competitive ABPP of brain proteomes from inhibitor-treated mice; assay type: in vivo; conditions: for inhibition of brain KIAA1363: 4 hr
T5 sequence (Q8BLF1 1-408): T1 sequence (Q8BLF1 1-408)

[8] = target: T6, KIAA1363 (2-acetyl MAGE hydrolase activity) (Homo sapiens, UniProt Q6PIU2); assay: 2-Acetyl MAGE hydrolytic activity assay in prostate cancer cells; assay type: cell-based; conditions: 1 μM, 48 h
T6 sequence (Q6PIU2 1-408): T4 sequence (Q6PIU2 1-408)

LNCaP cells = assay: Cell survival assay in LNCaP cells; assay type: cell-based, human; conditions: which express low levels of KIAA1363
PC3 tumor xenograft = PC3 tumor xenograft growth in SCID mice; assay type: in vivo, mouse; conditions: 80 mg/kg, oral gavage, one dose per day, versus vehicle
Procedure, shortened: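 PC3 cells were washed, trypsinised, resuspended serum-free at 2.0 × 10^4 cells/μL, and 100 μL was injected into the flank of C.B17 SCID mice. Dosing was once daily by oral gavage in PEG300 (4 μL/g) or vehicle, starting immediately after injection. Tumours were measured with calipers every 3 days and excised 4 hr after the final dose on day 33 for ABPP.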

[9] = target: serine hydrolase activities detected in the brain proteome (Mus musculus, UniProt P21836); conditions: brain proteome of treated mice (Figure 4C)
serine hydrolase activities detected in the brain proteome, sequence (P21836 32-614): as the sequence (P21836 32-614) above

SMILES | IC50 (mouse brain KIAA1363) | cross-reactivity with HSL (HSL) | selectivity for KIAA1363 compared to FAAH (FAAH) | cross-reactivity with AChE (AChE) | MAGE lipids (MAGE lipids) | invasion (PC3 cells [1]) | survival in serum-free media (PC3 cells [2]) | migration (PC3 cells [3]) | IC50 (AChE) | other results
CC1(C)Cc2cccc(OC(=O)NCc3ccc(F)cc3)c2O1 [WWL38] | ~0.2 µM | cross-reactivity | good selectivity | cross-reactivity | – | – | – | – | – | –
CCCCOC[C@H]1CCCC[C@H]1COCCNC(=O)Oc1ccccc1F [AS115, reference compound] | – | – | – | – | reductions | also observed | also observed | – | – | –
COc1ccc(CNC(=O)Oc2cccc3c2OC(C)(C)C3)cc1 [JW148] | ~0.2 µM | cross-reactivity | good selectivity | cross-reactivity | reductions | also observed | also observed | also observed | 1 µM | –
CC(C)c1ccccc1OC(=O)NCCc1ccc2ccccc2c1 [JW480] | – | negligible cross-reactivity | – | negligible cross-reactivity | – | reductions; also recorded: reduced | reductions; also recorded: reduced | reductions; also recorded: reduced | > 100 µM | IC50 (KIAA1363 [4]): 0.012 µM; time in situ inhibition of KIAA1363 was maintained (KIAA1363 [5]; 1 μM, in situ): at least 48 hr; IC50 (KIAA1363 [5]; PC3 cells, in situ): 0.006 µM; IC50 (KIAA1363 [5]; living PC3 cells, in situ treatment, presence or absence of 10% fetal calf serum): 0.006 to 0.012 µM; cross-reactivity with other mouse brain serine hydrolases [6]: negligible cross-reactivity; off-target activity across serine hydrolases by ABPP-MudPIT [7]: no off-target activity; also recorded: only KIAA1363 was inhibited; time of full inhibition of KIAA1363 in mice (brain KIAA1363; following a single administration, orally active): at least 24 hrs; inhibition of brain KIAA1363 (brain KIAA1363; mice, 5 mg/kg i.p.): complete inhibition; inhibition of brain KIAA1363 (brain KIAA1363; mice, 20 mg/kg oral): complete inhibition; time inhibition of KIAA1363 was maintained in vivo (brain KIAA1363; mice, single administration, 20 mg/kg, oral): up to 24 hr; 2-acetyl MAGE hydrolase activity ([8]; DU145 cells): completely blocked; also recorded: ablates; 2-acetyl MAGE hydrolase activity ([8]; PC3 cells): completely blocked; also recorded: ablates; MAGE lipid levels (MAGE lipids; DU145 cells): significant reductions; also recorded: significantly reduces; MAGE lipid levels (MAGE lipids; PC3 cells): significant reductions; also recorded: significantly reduces; survival in LNCaP cells (LNCaP cells): did not affect; PC3 tumor growth (PC3 tumor xenograft): significantly impaired; also recorded: significantly reduces; cross-reactivity with AChE by competitive ABPP-MudPIT [9]: negligible cross-reactivity
